In data set [1] the test system is Trypanosoma cruzi. Nature of the data set: Antitrypanosomal activity against Trypanosoma cruzi amastigotes infected in mouse peritoneal macrophages assessed as inhibition of infection after 3 day. As to conditions: 72 h. It counts as functional, organism-based. The method, boiled down: (§1)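 Swiss mouse peritoneal macrophages (3 × 10^5/well) were plated for 24 h, then infected with Y-strain trypomastigotes (10:1) in DMEM with 10% FCS for 3 h. Free parasites were washed off, and compounds were added at 2.5–30 µM final for 1–4 days. Cells were fixed in Bouin's solution and stained with Giemsa. Percent infection and endocytic index (parasites/100 cells) were counted, and IC50 was derived. Three independent experiments.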

In data set [2] the test system is Trypanosoma cruzi. Nature of the data set: Antitrypanosomal activity against Trypanosoma cruzi amastigotes infected in mouse peritoneal macrophages assessed as endocytic index after 1 day. It counts as functional, organism-based. As to conditions: 24 h. In outline: as §1
Data set [3] relates to Trypanosoma cruzi. Nature of the data set: Antitrypanosomal activity against Trypanosoma cruzi infected in mouse assessed as decrease in mortality rate at 100 mg/kg, po after 6 days post infection. Also on record: dose 100 mg/kg. The class given is functional, organism-based. The method, boiled down:
(§2)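 Male Swiss mice, 8–10 per group, infected i.p. with 10^4 bloodstream trypomastigotes. From dpi 6, mice received 10 consecutive daily gavage doses of 100 mg/kg in water with 10% Tween-80. Parasitemia was read daily on dpi 6–21 by the Pizzi-Brener method. Mortality was noted daily, and %CM at 40 dpi and M50 were calculated.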

For data set [4], the system named is Trypanosoma cruzi. Nature of the data set: Antitrypanosomal activity against Trypanosoma cruzi amastigotes infected in mouse peritoneal macrophages assessed as inhibition of infection after 1 day. It counts as functional, organism-based. As to conditions: 24 h. The method, boiled down:
as §1

Data set [5] has as its system Trypanosoma cruzi. Nature of the data set: Antitrypanosomal activity against Trypanosoma cruzi trypomastigotes assessed as shortening of flagellum at 11.6 uM after 24 hrs by scanning electron microscopy. The class given is functional, organism-based. In outline:
(§3)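 Trypomastigotes (5 × 10^6/ml) were treated for 24 h and adhered to poly-L-lysine coverslips. They were fixed in 2.5% glutaraldehyde in 0.1 M cacodylate (pH 7.2) for 40 min and postfixed for 30 min in 1% OsO4, 0.8% ferricyanide and 2.5 mM CaCl2. Samples were acetone-dehydrated, critical-point dried, gold-coated (20 nm) and examined by scanning EM.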

Data set [6] has as its system Trypanosoma cruzi. As to the kind of experiment: Antitrypanosomal activity against Trypanosoma cruzi amastigotes infected in mouse embryo heart muscle cells assessed as endocytic index at 40 uM. The class given is functional, organism-based. The method, boiled down: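 Mouse embryo heart muscle cells (10^5/well) were plated on gelatin-coated coverslips and infected after 24 h with trypomastigotes at 10:1 parasite/host cell. After another 24 h, cultures were washed and exposed to compounds at 10–40 µM final. At intervals, cells were fixed in Bouin's solution and stained with Giemsa. Percent infection and endocytic index (parasites/100 cells) were counted, and IC50 was derived.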

Data set [7] deals with Trypanosoma cruzi. As to the kind of experiment: Antitrypanosomal activity against Trypanosoma cruzi amastigotes infected in mouse peritoneal macrophages assessed as endocytic index after 2 day. As to conditions: 48 h. It counts as functional, organism-based. The method, boiled down:
as §1

The nature of data set [8]: Cytotoxicity against Swiss mouse peritoneal macrophages after 48 hrs by MTT assay. The conditions noted are these: read-out: LC50. It counts as cell-based, Peritoneal macrophage cell. The method, boiled down:
(§4)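 Uninfected host cells were exposed to compounds at 37°C for 2 days, with compound stocks in DMSO. Cells were Swiss mouse peritoneal macrophages or primary mouse embryo heart muscle cells (18-day embryos, trypsin/collagenase dissociated, gelatin-coated coverslips, DMEM with horse and fetal calf sera, chicken embryo extract). Viability was read by MTT at 490 nm to give LC50.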

For data set [9], the system named is Mus musculus. As to the kind of experiment: Toxicity in mouse assessed as GPT level in blood at 400 mg/kg, po after 4 days. As to conditions: in vivo, 96 h. Also on record: dose 400 mg/kg, route oral. The class given is organism-based. The method, boiled down: (§5)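 Uninfected male Swiss mice, 8–10 per group, received by gavage either a single 400 mg/kg dose or 10 doses of 100 mg/kg (vehicle water with 10% Tween-80). GOT, GPT and urea were measured directly in blood with the Reflotron system, and body weight was recorded. Single-dose toxicity was analyzed 4 days after treatment.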

Data set [10] deals with Trypanosoma cruzi. Nature of the data set: Antitrypanosomal activity against Trypanosoma cruzi amastigotes infected in mouse peritoneal macrophages assessed as endocytic index after 3 day. The class given is functional, organism-based. The conditions noted are these: 72 h. The method, boiled down: as §1
Data set [11] has as its system Mus musculus. As to the kind of experiment: Toxicity in mouse assessed as body weight at 400 mg/kg, po after 4 days. On the set-up: dose 400 mg/kg, route oral. The class given is organism-based. The conditions noted are these: in vivo, 96 h. The method, boiled down:
as §5

Data set [12] deals with Mus musculus. As to the kind of experiment: Toxicity in mouse assessed as GOT level in blood at 400 mg/kg, po after 4 days. As to conditions: in vivo, 96 h. It counts as organism-based. Also on record: dose 400 mg/kg, route oral. In outline:
as §5

Data set [13] deals with Trypanosoma cruzi. As to the kind of experiment: Antitrypanosomal activity against Trypanosoma cruzi amastigotes infected in mouse peritoneal macrophages assessed as inhibition of infection after 4 day. It counts as functional, organism-based. The conditions noted are these: 96 h. The method, boiled down: as §1
For data set [14], the system named is Trypanosoma cruzi. Nature of the data set: Antitrypanosomal activity against Trypanosoma cruzi amastigotes infected in mouse peritoneal macrophages assessed as endocytic index after 4 day. The class given is functional, organism-based. As to conditions: 96 h. In outline:
as §1

Data set [15] deals with Mus musculus. As to the kind of experiment: Toxicity in mouse assessed as urea level in blood at 400 mg/kg, po after 4 days. It counts as organism-based. Also on record: dose 400 mg/kg, route oral. As to conditions: in vivo, 96 h. In outline: as §5
The subject of data set [16] is Trypanosoma cruzi. As to the kind of experiment: Antitrypanosomal activity against Trypanosoma cruzi Y infected in mouse assessed as decrease in mouse mortality at 200 mg/kg, po upto 40 days post infection. It counts as functional, organism-based. On the set-up: dose 200 mg/kg. In outline: (§6)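 Male Swiss mice (6–8 weeks, 18–20 g), 8–10 per group, infected i.p. with 10^4 bloodstream trypomastigotes (Y strain). On dpi 5, a single 200 mg/kg oral gavage dose was given in water with 10% Tween-80. Parasitemia was counted daily from dpi 6 to 21 by the Pizzi-Brener method. Body weight was recorded weekly. Mortality was recorded daily, and cumulative mortality at 40 dpi and M50 were calculated.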

Data set [17] deals with Trypanosoma cruzi. As to the kind of experiment: Antitrypanosomal activity against Trypanosoma cruzi infected in mouse assessed as decrease in parasitemia in blood at 100 mg/kg, po after 6 days post infection. The conditions noted are these: 144 h. It counts as functional. The method, boiled down: as §2
Data set [18] deals with Trypanosoma cruzi. Nature of the data set: Antitrypanosomal activity against Trypanosoma cruzi amastigotes infected in mouse peritoneal macrophages assessed as inhibition of infection after 2 day. It counts as functional, organism-based. As to conditions: 48 h. In outline: as §1
Data set [19] in a line: Selectivity index, ratio of LC50 for mouse peritoneal macrophages to IC50 for inhibition of Trypanosoma cruzi amastigotes. In outline: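 SI = LC50/IC50 in peritoneal macrophages. LC50 came from the 2-day MTT assay on uninfected macrophages. Cells were Bouin-fixed and Giemsa-stained, and endocytic index (parasites/100 cells) was counted. Three independent experiments.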

In data set [20] the test system is Trypanosoma cruzi. Nature of the data set: Antitrypanosomal activity against Trypanosoma cruzi Y infected in mouse assessed as decrease in parasitemia in blood at 200 mg/kg, po upto 40 days post infection. The class given is functional. On the set-up: scale not given: the % may be the effect or the level left. The method, boiled down:
as §6

Data set [21] in a line: Cytotoxicity against swiss mouse HMC after 48 hrs by MTT assay. The conditions noted are these: read-out: LC50. In outline: as §4
Background: Formazan colour is commonly taken as a measure of viable cells.

The subject of data set [22] is Trypanosoma cruzi. Nature of the data set: Antitrypanosomal activity against Trypanosoma cruzi infected in mouse assessed as reduction in inflammatory foci in cardiac muscle at 100 mg/kg, po after 6 days post infection. The class given is functional, organism-based. Also on record: dose 100 mg/kg. The conditions noted are these: Muscle tissue. In outline: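 Infected mice were dosed by gavage at 100 mg/kg daily for 10 days from dpi 6. Two mice per group were euthanized at 14 dpi. Paraffin heart sections were stained with hematoxylin-eosin. Under a 40× objective, parasite nests and inflammatory foci (≥10 mononuclear cells) were counted per mm2 over 30 fields.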

Data set [23] concerns Trypanosoma cruzi. Nature of the data set: Antitrypanosomal activity against Trypanosoma cruzi trypomastigotes assessed as shrinkage of cell surface and body at 11.6 uM after 24 hrs by scanning electron microscopy. It counts as functional, organism-based. In outline: as §3
For data set [24], the system named is Trypanosoma cruzi. As to the kind of experiment: Antitrypanosomal activity against Trypanosoma cruzi Y infected in mouse assessed as decrease in mouse mortality at 200 mg/kg, po after 20 days post infection. It counts as functional, organism-based. Also on record: dose 200 mg/kg. In outline: as §6

Results on four compounds are retold here after ChEMBL document CHEMBL1255468 (Antimicrob Agents Chemother, 2010).

Active and inactive are the calls of the source. The rule behind the calls is not given here. Where only a bound is given, the exact number is not on record here.

Take `Cn1c([N+](=O)[O-])cnc1-c1nnc(N/N=C\c2ccc(O)cc2)s1`: the IC50 (in general, the concentration at which inhibition is half-maximal) in the data set with Trypanosoma cruzi [1] was 6.2 µM; in the data set with Trypanosoma cruzi [2], 5 µM; in the data set with Trypanosoma cruzi [4] it was 7.1 µM; in the data set with Trypanosoma cruzi [7], 2.9 µM; with Trypanosoma cruzi [10], 3.2 µM; in the data set on Trypanosoma cruzi [13] it was 1.7 µM. Further, the half-inhibitory concentration (IC50) was found to be 1.3 µM in the data set with Trypanosoma cruzi [14] and 6 µM in the data set on Trypanosoma cruzi [18]. For the same compound, the outcome in the data set on Trypanosoma cruzi [3] and with Trypanosoma cruzi [6] was inactive. Besides, the outcome in the data set with Trypanosoma cruzi [5], with Trypanosoma cruzi [16], in the data set on Trypanosoma cruzi [22] and in the data set with Trypanosoma cruzi [23] was Active. The CC50 at 48 h is greater than 100 µM in data set [8] and greater than 240 µM in data set [21]. Also, the Activity with Mus musculus [9] was found to be 24.4 U/L; with Mus musculus [11] it was 25.5 g; in the data set on Mus musculus [12] it was 76.6 U/L; in the data set with Mus musculus [15], 58.6 mg/dL; in the data set on Trypanosoma cruzi [20] it was 50%. Besides, the inhibition in vivo (in general, how much of the control response was suppressed) at 100 mg/kg with Trypanosoma cruzi [17] came out at 46%. For the same compound, the “Ratio LC50/IC50” value in [19] is greater than 41.

`Cn1c([N+](=O)[O-])cnc1-c1nnc(N/N=C\c2ccc([N+](=O)[O-])cc2)s1`: the result in the data set with Trypanosoma cruzi [24] was inactive. The result in the data set on Trypanosoma cruzi [20] was Active.

Take `COc1ccc(/C=N\Nc2nnc(-c3ncc([N+](=O)[O-])n3C)s2)cc1O`: the result in the data set with Trypanosoma cruzi [16] and in the data set with Trypanosoma cruzi [20] was inactive.

In the case of `Cn1c([N+](=O)[O-])cnc1-c1nnc(N/N=C\c2ccc(Cl)cc2)s1`, the result in the data set with Trypanosoma cruzi [16] and in the data set on Trypanosoma cruzi [20] was inactive.
